Measured values gathered from unrelated publications.
Protocols differ between the studies behind these lines.
CDK9: Cyclin-dependent kinase 9 (CDK9, Homo sapiens, UniProt P50750)

Structure (SMILES) | target | assay | system | conditions | endpoint | value
Cc1ccc(NC(=O)c2ccnc(C(F)(F)F)c2)cc1-c1cc(OCCO)nc(N2CCOCC2)c1 | CDK9 | binding |  | 1 µM | remaining binding | 100%
CNS(=O)(=O)c1ccc(Nc2ncc(C(F)(F)F)c(N3CCC[C@](C)(O)C3)n2)c(C)c1 | CDK9 | binding, competition with immobilised ligand |  | 1 µM | remaining binding | 98%
C=CC(=O)N1CCC([C@@H]2CCNc3c(C(N)=O)c(-c4ccc(Oc5ccccc5)cc4)nn32)CC1 | CDK9 | enzyme activity, inhibitor |  | 1 µM | inhibition | 0%
CC(C)(C)c1cnc(CSc2cnc(NC(=O)C3CCN(C(=O)CCOCCN4Cc5cc6c(cc5C4)C(=O)N(C4CCC(=O)NC4=O)C6=O)CC3)s2)o1 (stereo not drawn) | CDK9 | protein level, degrader, western blot | TC-71 | 25 nM | inhibition | 87.5%
C[C@H]1CC[C@H](n2c3cnccc3c3cnc(Nc4ccc5c(n4)CCN(C(=O)CO)C5)nc32)CC1 | CDK9 | cell-free assay |  | 1 µM | remaining signal | 60%
C[C@]1(O)CCCN(c2nc(Nc3ccc(S(=O)(=O)N[C@H]4CC[C@H](CN5CCN(c6ccc(C7CCC(=O)NC7=O)cc6F)CC5)CC4)cc3Cl)ncc2C(F)(F)F)C1 (stereo partly drawn) | CDK9 | binding, competition with immobilised ligand |  | 1 µM | remaining binding | 100%
CC(C)(C)c1cnc(CSc2cnc(NC(=O)C3CCN(C(=O)CCOCCCN4Cc5cc6c(cc5C4)C(=O)N(C4CCC(=O)NC4=O)C6=O)CC3)s2)o1 (stereo not drawn) | CDK9 | protein level, degrader, western blot | TC-71 | 25 nM | inhibition | 85.1%
CCCCC(=O)Nc1ccc(-c2ccc3ncn(CCC)c(=O)c3c2)cn1 | CDK9 | binding, competition with immobilised ligand |  | 0.5 µM | remaining binding | 92%
CC(C)(C)c1cnc(CSc2cnc(NC(=O)C3CCN(C(=O)COCCOCCN4Cc5cc6c(cc5C4)C(=O)N(C4CCC(=O)NC4=O)C6=O)CC3)s2)o1 (stereo not drawn) | CDK9 | protein level, degrader, western blot | TC-71 | 25 nM | inhibition | 80.7%
CC(C)S(=O)(=O)c1ccc2nccc(Nc3ccc4sc(C5CCCC5)nc4c3)c2c1 | Cyclin-dependent kinase 9, with cyclin T1 (CDK9, Homo sapiens, UniProt P50750) | enzyme activity, inhibitor |  | 1 µM | activity vs control | 98%
CC(C)(C)c1cnc(CSc2cnc(NC(=O)C3CCN(C(=O)CCCCCCCN4Cc5cc6c(cc5C4)C(=O)N(C4CCC(=O)NC4=O)C6=O)CC3)s2)o1 (stereo not drawn) | CDK9 | protein level, degrader, western blot | TC-71 | 25 nM | inhibition | 94.4%
CO[C@@H]1[C@H](N(C)C(=O)c2ccccc2)C[C@H]2O[C@]1(C)n1c3ccccc3c3c4c(c5c6ccccc6n2c5c31)C(=O)NC4 | CDK9 | enzyme activity, inhibitor |  | 1 µM | inhibition | 3%
